Here are results for eleven molecules from ChEMBL document CHEMBL3108698, “Targeting low-druggability bromodomains: fragment based screening and inhibitor design against the BAZ2B bromodomain” (J Med Chem, 2013).

The structures appear in SMILES notation.

The target in assay [1] is Bromodomain adjacent to zinc finger domain protein 2B (Homo sapiens) (UniProt Q9UIF8). The assay can be described thus: Displacement of biotinylated H3Kac14 peptide from His6-tagged human BAZ2B expressed in Escherichia coli BL21(DE3) at 200 uM after 30 mins by AlphaLISA assay relative to control.
Assay [2] deals with Bromodomain-containing protein 2 (Homo sapiens) (UniProt P25440). The assay can be described thus: Binding affinity to BRD2 bromodomain-2 (unknown origin) assessed as change in melting temperature at 100 uM by differential scanning fluorimetric analysis. Summed up:
(§1)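 SYPRO Orange (1:1000) thermal shift with 2 μM bromodomain and 100 μM compound (final), 0.1% DMSO final, in 10 mM HEPES, 500 mM NaCl, 5% glycerol, 0.5 mM TCEP. Tm taken as the minimum of the negative first derivative of the melt curve. Run in triplicate; averages reported.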
(DSF heats the sample and reads unfolding from a dye or from intrinsic fluorescence.)

The target is the same in assay [3]. The assay can be described thus: Binding affinity to BRD2 bromodomain-1 (unknown origin) assessed as change in melting temperature at 100 uM by differential scanning fluorimetric analysis. In short, it runs like this: as §1
In assay [4] the target is CREB-binding protein (Homo sapiens) (UniProt Q92793). The assay can be described thus: Binding affinity to CREBBP (unknown origin) assessed as change in melting temperature at 100 uM by differential scanning fluorimetric analysis. In short, it runs like this: as §1

Sequence of Bromodomain adjacent to zinc finger domain protein 2B (Homo sapiens) (Q9UIF8 whole entry, the tested form may be a part): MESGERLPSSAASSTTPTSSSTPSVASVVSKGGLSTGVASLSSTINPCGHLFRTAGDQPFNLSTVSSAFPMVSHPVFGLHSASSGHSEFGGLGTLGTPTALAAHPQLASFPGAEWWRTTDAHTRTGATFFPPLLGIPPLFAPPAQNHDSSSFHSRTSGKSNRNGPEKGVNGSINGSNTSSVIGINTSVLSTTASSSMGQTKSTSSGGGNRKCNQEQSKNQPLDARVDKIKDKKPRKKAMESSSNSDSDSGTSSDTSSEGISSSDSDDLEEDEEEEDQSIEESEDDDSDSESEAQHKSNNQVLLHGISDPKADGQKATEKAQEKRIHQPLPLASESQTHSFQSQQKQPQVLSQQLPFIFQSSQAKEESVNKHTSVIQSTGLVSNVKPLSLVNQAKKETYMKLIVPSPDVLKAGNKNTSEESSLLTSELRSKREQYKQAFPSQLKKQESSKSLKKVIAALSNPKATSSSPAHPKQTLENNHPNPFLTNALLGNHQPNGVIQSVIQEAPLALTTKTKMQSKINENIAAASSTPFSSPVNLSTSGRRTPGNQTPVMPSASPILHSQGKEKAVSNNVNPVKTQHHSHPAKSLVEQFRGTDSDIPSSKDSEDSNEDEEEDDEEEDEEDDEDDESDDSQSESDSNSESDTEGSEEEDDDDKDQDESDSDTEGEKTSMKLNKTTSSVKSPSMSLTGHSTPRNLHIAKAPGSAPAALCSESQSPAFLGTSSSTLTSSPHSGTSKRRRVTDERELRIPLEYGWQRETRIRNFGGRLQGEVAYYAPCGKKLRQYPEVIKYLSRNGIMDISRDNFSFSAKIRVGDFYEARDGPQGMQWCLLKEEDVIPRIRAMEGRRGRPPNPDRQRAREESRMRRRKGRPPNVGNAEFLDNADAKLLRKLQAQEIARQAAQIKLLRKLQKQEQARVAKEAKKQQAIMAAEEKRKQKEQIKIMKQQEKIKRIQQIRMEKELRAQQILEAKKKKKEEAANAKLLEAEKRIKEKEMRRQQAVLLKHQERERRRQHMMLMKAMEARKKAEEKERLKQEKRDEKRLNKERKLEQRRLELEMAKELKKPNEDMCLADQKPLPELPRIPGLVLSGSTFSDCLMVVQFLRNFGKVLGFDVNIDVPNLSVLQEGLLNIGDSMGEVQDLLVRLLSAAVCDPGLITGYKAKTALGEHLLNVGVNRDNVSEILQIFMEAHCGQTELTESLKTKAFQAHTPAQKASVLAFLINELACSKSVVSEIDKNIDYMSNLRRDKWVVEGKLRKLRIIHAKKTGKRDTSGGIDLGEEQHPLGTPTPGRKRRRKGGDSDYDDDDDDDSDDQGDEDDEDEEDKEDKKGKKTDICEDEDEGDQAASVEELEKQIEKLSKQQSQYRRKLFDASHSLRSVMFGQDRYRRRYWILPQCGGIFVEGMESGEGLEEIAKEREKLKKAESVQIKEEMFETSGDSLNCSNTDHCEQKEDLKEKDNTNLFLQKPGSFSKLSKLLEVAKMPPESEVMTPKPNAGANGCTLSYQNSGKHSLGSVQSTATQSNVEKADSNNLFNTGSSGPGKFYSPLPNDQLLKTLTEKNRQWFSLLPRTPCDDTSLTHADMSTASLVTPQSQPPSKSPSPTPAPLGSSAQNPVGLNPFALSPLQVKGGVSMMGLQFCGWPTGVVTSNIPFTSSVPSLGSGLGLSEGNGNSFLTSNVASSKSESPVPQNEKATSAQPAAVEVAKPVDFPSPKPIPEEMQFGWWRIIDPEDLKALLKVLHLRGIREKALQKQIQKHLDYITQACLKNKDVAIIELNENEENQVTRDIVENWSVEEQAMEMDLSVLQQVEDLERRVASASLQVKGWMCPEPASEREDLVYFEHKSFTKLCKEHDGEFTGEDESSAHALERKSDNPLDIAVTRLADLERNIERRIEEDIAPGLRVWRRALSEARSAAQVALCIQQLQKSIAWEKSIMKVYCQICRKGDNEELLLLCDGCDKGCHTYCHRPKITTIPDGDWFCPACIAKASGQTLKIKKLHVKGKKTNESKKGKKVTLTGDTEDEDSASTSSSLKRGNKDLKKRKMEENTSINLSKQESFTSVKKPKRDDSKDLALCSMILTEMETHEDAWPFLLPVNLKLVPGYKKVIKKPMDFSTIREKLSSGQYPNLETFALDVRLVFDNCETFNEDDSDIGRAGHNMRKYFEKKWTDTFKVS
Sequence of Bromodomain-containing protein 2 (Homo sapiens) (P25440 whole entry, looked up): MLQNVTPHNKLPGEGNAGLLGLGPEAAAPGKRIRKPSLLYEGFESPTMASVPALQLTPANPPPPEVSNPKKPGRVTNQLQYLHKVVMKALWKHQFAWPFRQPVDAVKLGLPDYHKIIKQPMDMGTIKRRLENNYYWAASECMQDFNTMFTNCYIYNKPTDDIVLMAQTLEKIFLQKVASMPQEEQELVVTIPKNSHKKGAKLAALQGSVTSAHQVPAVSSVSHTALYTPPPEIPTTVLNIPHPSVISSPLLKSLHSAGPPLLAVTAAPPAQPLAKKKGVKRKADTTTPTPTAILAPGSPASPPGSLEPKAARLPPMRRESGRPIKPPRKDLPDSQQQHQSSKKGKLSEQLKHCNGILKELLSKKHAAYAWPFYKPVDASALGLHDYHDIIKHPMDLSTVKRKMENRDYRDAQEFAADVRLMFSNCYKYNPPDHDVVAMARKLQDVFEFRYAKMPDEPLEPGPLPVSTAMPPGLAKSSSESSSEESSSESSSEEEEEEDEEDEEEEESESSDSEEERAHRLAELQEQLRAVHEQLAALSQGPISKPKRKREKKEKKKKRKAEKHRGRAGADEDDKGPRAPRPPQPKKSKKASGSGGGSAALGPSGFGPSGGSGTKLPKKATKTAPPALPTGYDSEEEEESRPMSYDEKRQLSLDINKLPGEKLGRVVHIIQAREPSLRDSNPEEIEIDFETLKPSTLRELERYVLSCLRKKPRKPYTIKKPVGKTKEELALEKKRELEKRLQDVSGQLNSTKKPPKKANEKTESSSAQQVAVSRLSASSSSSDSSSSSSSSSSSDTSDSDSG

With `CC(=O)N1CCc2c(c3cccc4c3n2C(=O)CN4C)C1`, the inhibition (usually how much of the control response was suppressed) in assay [1] stood at 63%.
In assay [1], `CC(=O)N1CCc2[nH]c3ccc(N(C)C(C)=O)cc3c2C1` yielded an inhibition of 65%.
The molecule `CC(=O)N1CCc2c(c3cc(Br)ccc3n2S(=O)(=O)c2ccc(C)cc2)C1` gave an inhibition in assay [1] of 60%.
`CC(=O)N1CCc2c(c3cccc4c3n2CCS4)C1` had an inhibition in assay [1] of 70%.
On to `CC(=O)N1CCc2[nH]c3ccc(Oc4ccccc4)cc3c2C1`, for which the inhibition in assay [1] came to 65%.
For `CC(=O)N1CCc2[nH]c3ccc(Br)cc3c2C1`, the ΔTm – broadly, the shift of the melting midpoint relative to a reference – in assay [2] was found to be 3.5 °C; in assay [3], 7.3 °C; in assay [4] it was 8.1 °C.
Regarding `CC(=O)N1CCc2c(c3cc(Br)ccc3n2C(=O)OC(C)(C)C)C1`, the inhibition in assay [1] was found to be 38%.
On to `CC(=O)N1CCc2[nH]c3ccc(C(=O)O)cc3c2C1`, for which, in assay [1], the inhibition came out at 48%.
Regarding `CNC(=O)N1CCc2[nH]c3ccc(Cl)cc3c2C1`, the ΔTm in assay [2] was -0.2 °C; in assay [3] it was -0.6 °C; in assay [4], 2.1 °C.
`CC(=O)N1CCc2[nH]c3ccc(-c4cccnc4)cc3c2C1` registered an inhibition in assay [1] of 55%.
In turn, `CC(=O)N1CCc2[nH]c3c(O)ccc(Cl)c3c2C1` displayed an inhibition in assay [1] of 52%.
